# Experimental data as given in ChEMBL document CHEMBL3046055, “Synthesis and herbicidal activity of novel N-(2,2,2)-trifluoroethylpyrazole derivatives” (J Agric Food Chem, 2010).
# Columns and labels:
# [1] = test system: Zea mays; test: Toxicity against Zea mays var. SHEN DAN 17 (maize) assessed induction of crop injury at 800 g ai/ha using pre-emergence treatment protocol under field trials conditions measured 30 days post soil treatment; type: organism-based; settings: in vivo, other, 720 h
# In short: (§1)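 Pre-emergence application to soil surface within 24 h after maize planting, at 300, 400, 600 or 800 g a.i. ha^-1. Fresh weight of aerial plant parts measured 30 days later; percentage inhibition calculated relative to water-sprayed control.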
# [2] = test system: Zea mays; test: Toxicity against Zea mays var. SHEN DAN 17 (maize) assessed induction of crop injury at 600 g ai/ha using pre-emergence treatment protocol under field trials conditions measured 30 days post soil treatment; type: organism-based; settings: in vivo, other, 720 h; in short: as §1
# [3] = test system: Zea mays; test: Toxicity against Zea mays var. SHEN DAN 17 (maize) assessed induction of crop injury at 400 g ai/ha using pre-emergence treatment protocol under field trials conditions measured 30 days post soil treatment; type: organism-based; settings: in vivo, other, 720 h; in short: as §1
# [4] = test system: Zea mays; test: Toxicity against Zea mays var. SHEN DAN 17 (maize) assessed induction of crop injury at 300 g ai/ha using pre-emergence treatment protocol under field trials conditions measured 30 days post soil treatment; type: organism-based; settings: in vivo, other, 720 h; in short: as §1
# [5] = test system: Convolvulus arvensis; test: Herbicidal activity against Convolvulus arvensis assessed as inhibition of fresh weed plant weights at 600 g ai/ha using pre-emergence treatment protocol under field trials conditions measured 30 days post soil treatment relative to untreated control; type: functional; settings: 720 h
# In short: (§2)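 Field pre-emergence trial. Treatments were applied to the soil surface within 24 h after maize planting, at 300, 400, 600 and 800 g a.i. ha^-1. Fresh weight of aerial plant parts was measured 30 days later, and percent inhibition calculated relative to the water-sprayed control.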
# [6] = test system: Convolvulus arvensis; test: Herbicidal activity against Convolvulus arvensis assessed as inhibition of fresh weed plant weights at 300 g ai/ha using pre-emergence treatment protocol under field trials conditions measured 30 days post soil treatment relative to untreated control; type: functional; settings: 720 h; in short: as §2
# [7] = test system: Portulaca oleracea; test: Herbicidal activity against Portulaca oleracea assessed as inhibition of fresh weed plant weights at 600 g ai/ha using pre-emergence treatment protocol under field trials conditions measured 30 days post soil treatment relative to untreated control; type: functional; settings: 720 h; in short: as §2
# [8] = test system: Portulaca oleracea; test: Herbicidal activity against Portulaca oleracea assessed as inhibition of fresh weed plant weights at 400 g ai/ha using pre-emergence treatment protocol under field trials conditions measured 30 days post soil treatment relative to untreated control; type: functional; settings: 720 h; in short: as §2
# [9] = test system: Portulaca oleracea; test: Herbicidal activity against Portulaca oleracea assessed as inhibition of fresh weed plant weights at 300 g ai/ha using pre-emergence treatment protocol under field trials conditions measured 30 days post soil treatment relative to untreated control; type: functional; settings: 720 h; in short: as §2
# [10] = test system: Eleusine indica; test: Herbicidal activity against Eleusine indica assessed as inhibition of fresh weed plant weights at 600 g ai/ha using pre-emergence treatment protocol under field trials conditions measured 30 days post soil treatment relative to untreated control; type: functional; settings: 720 h; in short: as §2
# [11] = test system: Eleusine indica; test: Herbicidal activity against Eleusine indica assessed as inhibition of fresh weed plant weights at 300 g ai/ha using pre-emergence treatment protocol under field trials conditions measured 30 days post soil treatment relative to untreated control; type: functional; settings: 720 h; in short: as §2
# [12] = test system: Echinochloa crus-galli; test: Herbicidal activity against Echinochloa crus-galli (barnyard grass) assessed as inhibition of fresh weed plant weights at 800 g ai/ha using pre-emergence treatment protocol under field trials conditions measured 30 days post soil treatment relative to untreated control; type: functional; settings: 720 h; in short: as §2
# [13] = test system: Echinochloa crus-galli; test: Herbicidal activity against Echinochloa crus-galli (barnyard grass) assessed as inhibition of fresh weed plant weights at 600 g ai/ha using pre-emergence treatment protocol under field trials conditions measured 30 days post soil treatment relative to untreated control; type: functional; settings: 720 h; in short: as §2
# [14] = test system: Echinochloa crus-galli; test: Herbicidal activity against Echinochloa crus-galli (barnyard grass) assessed as inhibition of fresh weed plant weights at 400 g ai/ha using pre-emergence treatment protocol under field trials conditions measured 30 days post soil treatment relative to untreated control; type: functional; settings: 720 h; in short: as §2
# [15] = test system: Echinochloa crus-galli; test: Herbicidal activity against Echinochloa crus-galli (barnyard grass) assessed as inhibition of fresh weed plant weights at 300 g ai/ha using pre-emergence treatment protocol under field trials conditions measured 30 days post soil treatment relative to untreated control; type: functional; settings: 720 h; in short: as §2
# [16] = test system: Zea mays; test: Toxicity against Zea mays var. SHEN DAN 17 (maize) assessed as inhibition of fresh weed plant weights at 600 g ai/ha using pre-emergence treatment protocol under greenhouse conditions relative to untreated control; type: organism-based; settings: in vivo, other
# In short: (§3)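 Pre-emergence test in plastic pots kept in a greenhouse at 22-25 °C. Fresh weight of aerial plant parts was measured 20 days later, and percent inhibition calculated relative to water-sprayed controls. Metolachlor served as the positive control. Three replicates were run per concentration.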
# [17] = test system: Portulaca oleracea; test: Herbicidal activity against Portulaca oleracea assessed as inhibition of fresh weed plant weights at 600 g ai/ha using pre-emergence treatment protocol under greenhouse conditions relative to untreated control; type: functional; in short: as §3
# [18] = test system: Portulaca oleracea; test: Herbicidal activity against Portulaca oleracea assessed as inhibition of fresh weed plant weights at 300 g ai/ha using pre-emergence treatment protocol under greenhouse conditions relative to untreated control; type: functional; in short: as §3
# [19] = test system: Echinochloa crus-galli; test: Herbicidal activity against Echinochloa crus-galli (barnyard grass) assessed as inhibition of fresh weed plant weights at 150 g ai/ha using pre-emergence treatment protocol under greenhouse conditions relative to untreated control; type: functional; in short: as §3
# [20] = test system: Digitaria sanguinalis; test: Herbicidal activity against Digitaria sanguinalis (hairy crabgrass) assessed as inhibition of fresh weed plant weights at 300 g ai/ha using pre-emergence treatment protocol under greenhouse conditions relative to untreated control; type: functional; in short: as §3
# [21] = test system: Digitaria sanguinalis; test: Herbicidal activity against Digitaria sanguinalis (hairy crabgrass) assessed as inhibition of fresh weed plant weights at 150 g ai/ha using pre-emergence treatment protocol under greenhouse conditions relative to untreated control; type: functional; in short: as §3
# [22] = test system: Eleusine indica; test: Herbicidal activity against Eleusine indica assessed as inhibition of fresh weed plant weights at 600 g ai/ha using pre-emergence treatment protocol under greenhouse conditions relative to untreated control; type: functional; in short: as §3
# [23] = test system: Eleusine indica; test: Herbicidal activity against Eleusine indica assessed as inhibition of fresh weed plant weights at 300 g ai/ha using pre-emergence treatment protocol under greenhouse conditions relative to untreated control; type: functional; in short: as §3
# [24] = test system: Eleusine indica; test: Herbicidal activity against Eleusine indica assessed as inhibition of fresh weed plant weights at 150 g ai/ha using pre-emergence treatment protocol under greenhouse conditions relative to untreated control; type: functional; in short: as §3
# [25] = test system: Digitaria sanguinalis; test: Herbicidal activity against Digitaria sanguinalis (hairy crabgrass) assessed as inhibition of fresh weed plant weights at 600 g ai/ha using pre-emergence treatment protocol under greenhouse conditions relative to untreated control; type: functional; in short: as §3
# [26] = test system: Portulaca oleracea; test: Herbicidal activity against Portulaca oleracea assessed as inhibition of root growth at […] measured 7 days post treatment; type: functional; design: dose or concentration left out as unconfirmed; settings: 168 h, read-out: GI
# [27] = test system: Digitaria sanguinalis; test: Herbicidal activity against Digitaria sanguinalis (hairy crabgrass) assessed as inhibition of fresh weed plant weights at 800 g ai/ha using pre-emergence treatment protocol under field trials conditions measured 30 days post soil treatment relative to untreated control; type: functional; settings: 720 h; in short: as §2
# [28] = test system: Digitaria sanguinalis; test: Herbicidal activity against Digitaria sanguinalis (hairy crabgrass) assessed as inhibition of fresh weed plant weights at 600 g ai/ha using pre-emergence treatment protocol under field trials conditions measured 30 days post soil treatment relative to untreated control; type: functional; settings: 720 h; in short: as §2
# [29] = test system: Brassica rapa subsp. oleifera; test: Toxicity against Brassica rapa subsp. oleifera var. JING GUAN 1 assessed as inhibition of fresh weed plant weights at 600 g ai/ha using pre-emergence treatment protocol under greenhouse conditions relative to untreated control; type: organism-based; settings: in vivo, other; in short: as §3
# [30] = test system: Brassica rapa subsp. oleifera; test: Toxicity against Brassica rapa subsp. oleifera var. JING GUAN 1 assessed as inhibition of fresh weed plant weights at 300 g ai/ha using pre-emergence treatment protocol under greenhouse conditions relative to untreated control; type: organism-based; settings: in vivo, other; in short: as §3
smiles,measurement,setting,value
Cc1nn(CC(F)(F)F)c(CS(=O)(=O)C2=NOC(C)(C)C2)c1Cl,Activity,[1],0%
same,Activity,[2],0%
same,Activity,[3],0%
same,Activity,[4],0%
same,inhibition at 600 g/ha,[5],27%
same,inhibition at 300 g/ha,[6],14%
same,inhibition at 600 g/ha,[7],95%
same,inhibition at 400 g/ha,[8],85%
same,inhibition at 300 g/ha,[9],80%
same,inhibition at 600 g/ha,[10],98%
same,inhibition at 300 g/ha,[11],97%
same,inhibition at 800 g/ha,[12],100%
same,inhibition at 600 g/ha,[13],100%
same,inhibition at 400 g/ha,[14],100%
same,inhibition at 300 g/ha,[15],100%
same,inhibition (INH),[16],1%
same,inhibition at 600 g/ha,[17],99%
same,inhibition at 300 g/ha,[18],97%
same,inhibition at 150 g/ha,[19],100%
same,inhibition at 300 g/ha,[20],97%
same,inhibition at 150 g/ha,[21],86%
same,inhibition at 600 g/ha,[22],100%
same,inhibition at 300 g/ha,[23],99%
same,inhibition at 150 g/ha,[24],97%
same,inhibition at 600 g/ha,[25],100%
same,inhibition of growth,[26],63%
same,inhibition at 800 g/ha,[27],100%
same,inhibition at 600 g/ha,[28],100%
same,inhibition (INH),[29],11%
same,inhibition (INH),[30],12%
